# Experimental data as given in ChEMBL document CHEMBL4680306, “The 3-D conformational shape of N-naphthyl-cyclopenta[d]pyrimidines affects their potency as microtubule targeting agents and their antitumor activity” (Bioorg Med Chem, 2021).
# Activity calls are given as the source filed them. The rule behind the calls is not given here.
# How the values were obtained:
# PC-3 = assay: Cytotoxicity against human PC-3 cells assessed as inhibition of cell growth measured after 48 hrs by SRB assay; format: functional
# HOP-62 = assay: Cytotoxicity against human HOP-62 cells assessed as inhibition of cell growth measured after 48 hrs by SRB assay; format: functional
# NCI-H460 = assay: Cytotoxicity against human NCI-H460 cells assessed as inhibition of cell growth measured after 48 hrs by SRB assay; format: functional
# SK-MEL-2 = assay: Cytotoxicity against human SK-MEL-2 cells assessed as inhibition of cell growth measured after 48 hrs by SRB assay; format: functional
# NCI-H23 = assay: Cytotoxicity against human NCI-H23 cells assessed as inhibition of cell growth measured after 48 hrs by SRB assay; format: functional
# HT-29 = assay: Cytotoxicity against human HT-29 cells assessed as inhibition of cell growth measured after 48 hrs by SRB assay; format: functional
# SNB-19 = assay: Cytotoxicity against human SNB-19 cells assessed as inhibition of cell growth measured after 48 hrs by SRB assay; format: functional
# HCC 2998 = assay: Cytotoxicity against human HCC 2998 cells assessed as inhibition of cell growth measured after 48 hrs by SRB assay; format: functional
# SF-268 = assay: Cytotoxicity against human SF-268 cells assessed as inhibition of cell growth measured after 48 hrs by SRB assay; format: functional
# DU-145 = assay: Cytotoxicity against human DU-145 cells assessed as inhibition of cell growth measured after 48 hrs by SRB assay; format: functional
# A498 = assay: Cytotoxicity against human A498 cells assessed as inhibition of cell growth measured after 48 hrs by SRB assay; format: functional
# Hs-578T = assay: Cytotoxicity against human Hs-578T cells assessed as inhibition of cell growth measured after 48 hrs by SRB assay; format: functional
# NCI-H226 = assay: Cytotoxicity against human NCI-H226 cells assessed as inhibition of cell growth measured after 48 hrs by SRB assay; format: functional
# CCRF-CEM = assay: Cytotoxicity against human CCRF-CEM cells assessed as inhibition of cell growth measured after 48 hrs by SRB assay; format: functional
# SW-620 = assay: Cytotoxicity against human SW-620 cells assessed as inhibition of cell growth measured after 48 hrs by SRB assay; format: functional
# SF-295 = assay: Cytotoxicity against human SF-295 cells assessed as inhibition of cell growth measured after 48 hrs by SRB assay; format: functional
# Malme-3M = assay: Cytotoxicity against human Malme-3M cells assessed as inhibition of cell growth measured after 48 hrs by SRB assay; format: functional
# [1] = Cytotoxicity against human SK-MEL-5 cells assessed as inhibition of cell growth measured after 48 hrs by SRB assay; format: functional
# HOP-92 = assay: Cytotoxicity against human HOP-92 cells assessed as inhibition of cell growth measured after 48 hrs by SRB assay; format: functional
# M14 = assay: Cytotoxicity against human M14 cells assessed as inhibition of cell growth measured after 48 hrs by SRB assay; format: functional
# KM12 = assay: Cytotoxicity against human KM12 cells assessed as inhibition of cell growth measured after 48 hrs by SRB assay; format: functional
# SK-OV-3 [2] = assay: Cytotoxicity against human SK-OV-3 cells assessed as inhibition of cell growth measured after 48 hrs by SRB assay; format: functional
# OVCAR-4 = assay: Cytotoxicity against human OVCAR-4 cells assessed as inhibition of cell growth measured after 48 hrs by SRB assay; format: functional
# MOLT-4 = assay: Cytotoxicity against human MOLT-4 cells assessed as inhibition of cell growth measured after 48 hrs by SRB assay; format: functional
# OVCAR-5 = assay: Cytotoxicity against human OVCAR-5 cells assessed as inhibition of cell growth measured after 48 hrs by SRB assay; format: functional
# U-251 [3] = assay: Cytotoxicity against human U-251 cells assessed as inhibition of cell growth measured after 48 hrs by SRB assay; format: functional
# OVCAR-8 = assay: Cytotoxicity against human OVCAR-8 cells assessed as inhibition of cell growth measured after 48 hrs by SRB assay; format: functional
# A549 = assay: Cytotoxicity against human A549 cells assessed as inhibition of cell growth measured after 48 hrs by SRB assay; format: functional
# COLO 205 = assay: Cytotoxicity against human COLO 205 cells assessed as inhibition of cell growth measured after 48 hrs by SRB assay; format: functional
# SNB-75 = assay: Cytotoxicity against human SNB-75 cells assessed as inhibition of cell growth measured after 48 hrs by SRB assay; format: functional
# NCI/ADR-RES = assay: Cytotoxicity against human NCI/ADR-RES cells assessed as inhibition of cell growth measured after 48 hrs by SRB assay; format: functional
# SR = assay: Cytotoxicity against human SR cells assessed as inhibition of cell growth measured after 48 hrs by SRB assay; format: functional
# SF-539 = assay: Cytotoxicity against human SF-539 cells assessed as inhibition of cell growth measured after 48 hrs by SRB assay; format: functional
# IGROV-1 = assay: Cytotoxicity against human IGROV-1 cells assessed as inhibition of cell growth measured after 48 hrs by SRB assay; format: functional
# UACC-62 = assay: Cytotoxicity against human UACC-62 cells assessed as inhibition of cell growth measured after 48 hrs by SRB assay; format: functional
# 786-0 = assay: Cytotoxicity against human 786-0 cells assessed as inhibition of cell growth measured after 48 hrs by SRB assay; format: functional
# K562 = assay: Cytotoxicity against human K562 cells assessed as inhibition of cell growth measured after 48 hrs by SRB assay; format: functional
# T47D = assay: Cytotoxicity against human T47D cells assessed as inhibition of cell growth measured after 48 hrs by SRB assay; format: functional
# LOX IMVI = assay: Cytotoxicity against human LOX IMVI cells assessed as inhibition of cell growth measured after 48 hrs by SRB assay; format: functional
# OVCAR-3 = assay: Cytotoxicity against human OVCAR-3 cells assessed as inhibition of cell growth measured after 48 hrs by SRB assay; format: functional
# MDA-MB-435 [4] = assay: Cytotoxicity against human MDA-MB-435 cells assessed as inhibition of cell growth measured after 48 hrs by SRB assay; format: functional
# HL-60(TB) = assay: Cytotoxicity against human HL-60(TB) cells assessed as inhibition of cell growth measured after 48 hrs by SRB assay; format: functional
# MCF7 = assay: Cytotoxicity against human MCF7 cells assessed as inhibition of cell growth measured after 48 hrs by SRB assay; format: functional
# SK-MEL-28 = assay: Cytotoxicity against human SK-MEL-28 cells assessed as inhibition of cell growth measured after 48 hrs by SRB assay; format: functional
# BT-549 = assay: Cytotoxicity against human BT-549 cells assessed as inhibition of cell growth measured after 48 hrs by SRB assay; format: functional
# SN12C = assay: Cytotoxicity against human SN12C cells assessed as inhibition of cell growth measured after 48 hrs by SRB assay; format: functional
# EKVX = assay: Cytotoxicity against human EKVX cells assessed as inhibition of cell growth measured after 48 hrs by SRB assay; format: functional
# HCT-116 = assay: Cytotoxicity against human HCT-116 cells assessed as inhibition of cell growth measured after 48 hrs by SRB assay; format: functional
# [5] = Antiproliferative activity against human SK-OV-3 MDR-1-6/6 cells expressing Pgp assessed as decrease in cell growth measured after 48 hrs by SRB method; format: functional; details: SK-OV-3, 48 h
# [6] = Induction of microtubule depolymerisation in rat A-10 cell line measured after 18 hrs by indirect immunofluorescence method; details: a10
# Outline: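 Rat A-10 cells, chosen because they arrest in interphase without significant mitotic accumulation, were exposed to compounds for 18 h. Cellular microtubules were then visualized by indirect immunofluorescence. EC50 values come from at least three independent experiments.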
# [7] = Inhibition of bovine tubulin polymerization assessed as reduction in extent of assembly preincubated for 15 mins followed by addition of reaction mixture measured after 20 mins by turbidimetric assay; set-up: species or system Bos taurus
# Outline: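 After chilling, GTP was added (0.4 mM final). Turbidity at 350 nm was read after a jump from 0 °C to 30 °C.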
# Bos taurus [8] = species on record: Bos taurus; assay: Inhibition of [3H]colchicine binding to bovine tubulin at 1 uM measured after 10 mins by scintillation counting
# Outline: (§1)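 Purified bovine brain tubulin at 1.0 µM was mixed with 5.0 µM [3H]colchicine and inhibitor, plus components that stabilize colchicine binding, in 5% DMSO; tubulin was added last, on ice. Binding ran 10 min at 37 °C and was stopped with ice water. Mixtures were filtered through stacked DEAE-cellulose filters, and bound radiolabel was measured by scintillation counting.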
# Bos taurus [9] = species on record: Bos taurus; assay: Inhibition of [3H]colchicine binding to bovine tubulin at 5 uM measured after 10 mins by scintillation counting; outline: as §1
# [10] = Relative resistance, ratio of IC50 for antiproliferative activity against human SK-OV-3 MDR-1-6/6 cells expressing Pgp to IC50 antiproliferative activity against human SK-OV-3 cells; format: functional
# SK-OV-3 [11] = assay: Antiproliferative activity against human SK-OV-3 cells assessed as decrease in cell growth measured after 48 hrs by SRB method; format: functional, cell-based; details: SK-OV-3, 48 h
# MDA-MB-435 [12] = assay: Antiproliferative activity against human MDA-MB-435 cell line assessed as inhibition of cell proliferation measured after 48 hrs by SRB assay; format: functional, cell-based; details: MDA-MB-435, 48 h
# Outline: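 MDA-MB-435 melanoma cells were assessed by sulforhodamine B assay. IC50 is the mean ± SD of at least three independent experiments, each run in triplicate.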
# U-251 [13] = assay: Cytotoxicity against human U251 cell line assessed as inhibition of cell growth after 48 hrs by SRB assay; format: functional, cell-based; details: U-251, 48 h
# [14] = Relative resistance, ratio of IC50 for inhibition of beta3 Tubulin (unknown origin) expressed in human HeLa cell line assessed as inhibition of cell proliferation to IC50 antiproliferative activity against human HeLa cells
# HeLa = assay: Antiproliferative activity against human HeLa cells assessed as decrease in cell growth measured after 48 hrs by SRB method; format: functional, cell-based
# U-251 [15] = assay: Antitumour activity against human U251 cells xenografted in NCr athymic nude nu/nu mouse assessed as decrease in tumour growth at 50 mg/kg once in a week; format: functional, organism-based
smiles,measurement,setting,value
CC(=O)O[C@H]1C(=O)[C@@]2(C)[C@H]([C@H](OC(=O)c3ccccc3)[C@]3(O)C[C@H](OC(=O)[C@H](O)[C@@H](NC(=O)c4ccccc4)c4ccccc4)C(C)=C1C3(C)C)[C@]1(OC(C)=O)CO[C@@H]1C[C@@H]2O [PACLITAXEL],GI50,PC-3,6.3 nM
same,GI50,HOP-62,19 nM
same,GI50,NCI-H460,6.3 nM
same,GI50,SK-MEL-2,400 nM
same,GI50,NCI-H23,6.3 nM
same,GI50,HT-29,5 nM
same,GI50,SNB-19,10 nM
same,GI50,HCC 2998,1 nM
same,GI50,SF-268,5 nM
same,GI50,DU-145,6.3 nM
same,GI50,A498,7.9 nM
same,GI50,Hs-578T,5 nM
same,GI50,NCI-H226,3.9 nM
same,GI50,CCRF-CEM,5 nM
same,GI50,SW-620,4 nM
same,GI50,SF-295,25 nM
same,GI50,Malme-3M,50 nM
same,GI50,[1],5 nM
same,GI50,HOP-92,25 nM
same,GI50,M14,5 nM
same,GI50,KM12,5 nM
same,GI50,SK-OV-3 [2],6.3 nM
same,GI50,OVCAR-4,630 nM
same,GI50,MOLT-4,5 nM
same,GI50,OVCAR-5,7.9 nM
same,GI50,U-251 [3],6.3 nM
same,GI50,OVCAR-8,7.9 nM
same,GI50,A549,6.3 nM
same,GI50,COLO 205,7.9 nM
same,GI50,SNB-75,7.9 nM
same,GI50,NCI/ADR-RES,630 nM
same,GI50,SR,6.3 nM
same,GI50,SF-539,5 nM
same,GI50,IGROV-1,6.3 nM
same,GI50,UACC-62,5 nM
same,GI50,786-0,39 nM
same,GI50,K562,6.3 nM
same,GI50,T47D,12.5 nM
same,GI50,LOX IMVI,5 nM
same,GI50,OVCAR-3,4 nM
same,GI50,MDA-MB-435 [4],4 nM
same,GI50,HL-60(TB),4 nM
same,GI50,MCF7,4 nM
same,GI50,SK-MEL-28,400 nM
same,GI50,BT-549,4 nM
same,GI50,SN12C,6.3 nM
same,GI50,EKVX,79 nM
same,GI50,HCT-116,4 nM
COc1ccc(N(C)c2nc(C)nc3c2CCC3)cc1,IC50,[5],16.4 nM
same,EC50,[6],26 nM
same,IC50,[7],1600 nM
same,inhibition,Bos taurus [8],70%
same,inhibition,Bos taurus [9],92%
COc1ccc(N(C)c2nc(C)nc3c2CCC3)c2ccccc12,Ratio IC50,[10],1.2
same,IC50,SK-OV-3 [11],330 nM
same,IC50,MDA-MB-435 [12],230 nM
same,IC50,U-251 [13],35.1 nM
same,IC50,[5],400 nM
same,EC50,[6],500 nM
same,IC50,[7],1400 nM
same,Ratio IC50,[14],0.7
same,IC50,HeLa,250 nM
same,inhibition,Bos taurus [9],72%
Cn1nnc2c(C(N)=O)ncn2c1=O,inhibition,U-251 [15],Active
COc1cccc2cc(N(C)c3nc(N)nc4c3CCC4)ccc12,Ratio IC50,[10],1.3
same,IC50,SK-OV-3 [11],14.9 nM
same,IC50,MDA-MB-435 [12],8.7 nM
same,IC50,[5],19.6 nM
same,EC50,[6],26 nM
same,Ratio IC50,[14],0.8
same,IC50,HeLa,12.6 nM
COc1cccc2c(N(C)c3nc(C)nc4c3CCC4)cccc12,Ratio IC50,[10],1.1
same,IC50,SK-OV-3 [11],1200 nM
same,IC50,MDA-MB-435 [12],820 nM
same,IC50,U-251 [13],38.9 nM
same,IC50,[5],1300 nM
same,EC50,[6],3700 nM
same,Ratio IC50,[14],0.7
same,IC50,HeLa,1200 nM
